Reference: ChEMBL document CHEMBL1133453, “Further studies on nociceptin-related peptides: discovery of a new chemical template with antagonist activity on the nociceptin receptor” (J Med Chem, 2000)
The source made the active and inactive calls. The calls are words filed in the database; no cut-off is given here. Numbered stars: 1 amine (or outer) side, 2 acyl side, 3 side chain; on linkers, the order of the positions; unused ones are H or OH. Square brackets hold non-standard residues; d marks the D form. Peptide text beside a SMILES is read from it. X5 = N[C@@H](Cc1ccc(O)cc1)CN(CC(=O)[*:2])[*:1]; X1 = CC(C)C[C@H](N)CN(CC(=O)[*:2])[*:1]; Nphe = O=C(O)CNCc1ccccc1

Tests used:
Mus musculus [1] = species: Mus musculus; assay: Potency (Emax) at 10 uM against electrically evoked contraction (twitch response) in mouse vas deferens; Slight effect (50% inhibition was detected at 10 uM); assay type: functional, organism-based
How it was run: (§1)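 Mouse vas deferens held in Mg2+-free Krebs at 33 °C under 0.3 g resting tension. Field stimulation through platinum electrodes with supramaximal 1-ms pulses at 0.1 Hz, twitches recorded isotonically. After about 2 h equilibration, cumulative concentration-response curves built in 0.5 log steps up to 10 µM. pEC50 taken as the concentration giving half-maximal effect. Mean of at least 3 experiments.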

Mus musculus [2] = species: Mus musculus; assay: Compound was tested for agonistic activity against electrically evoked contraction (twitch response) in mouse vas deferens; Slight effect (50% inhibition was detected at 10 uM); assay type: functional, organism-based; details: filed as partial agonist; how it was run: as §1
Mus musculus [3] = species: Mus musculus; assay: Compound was tested for the antagonistic activity on mouse vas deferens using NC(1-13)NH2 as agonist; assay type: functional
How it was run: (§2)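 Electrically stimulated mouse vas deferens (Mg2+-free Krebs, 33 °C, 0.1 Hz, 1-ms pulses). Antagonist at 10 µM added 15 min before a cumulative NC(1-13)NH2 concentration-response curve. pKB calculated with the Gaddum-Schild equation, assuming a slope of 1, from the concentration ratio. Mean of at least 3 experiments, with 95% confidence limits.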

Nociceptin receptor [4] = biological target: T1, Nociceptin receptor (Mus musculus, UniProt P35377); assay: Affinity to nociceptin receptors on mouse forebrain membranes by [3H]NC-NH2 displacement.
T1 sequence (P35377 whole entry): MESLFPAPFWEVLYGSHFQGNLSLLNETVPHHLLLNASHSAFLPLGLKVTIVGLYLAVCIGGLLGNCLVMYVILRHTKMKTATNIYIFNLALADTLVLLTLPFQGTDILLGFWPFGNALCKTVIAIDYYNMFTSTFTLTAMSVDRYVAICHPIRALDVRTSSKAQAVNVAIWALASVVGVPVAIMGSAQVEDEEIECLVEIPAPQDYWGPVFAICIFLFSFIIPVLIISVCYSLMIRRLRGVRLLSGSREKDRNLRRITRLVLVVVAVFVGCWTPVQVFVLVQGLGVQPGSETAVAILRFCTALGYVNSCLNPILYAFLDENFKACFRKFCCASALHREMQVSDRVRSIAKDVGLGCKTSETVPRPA
How it was run: (§3)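 Forebrain membranes from male Swiss mice (25-30 g), homogenized in 50 mM Tris HCl, 2 mM EDTA, 100 µM PMSF, pH 7.4, then preincubated 30 min at 37 °C. Bound ligand separated by GF/C filtration. Ki obtained by nonlinear least-squares fitting.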

Mus musculus [5] = species: Mus musculus; assay: Potency (Emax) against electrically evoked contraction (twitch response) in mouse vas deferens; NA means Inactive up to 10 uM; assay type: functional, organism-based; how it was run: as §1
Mus musculus [6] = species: Mus musculus; assay: Compound was tested for agonistic activity against electrically evoked contraction (twitch response) in mouse vas deferens; NA means Inactive up to 10 uM; assay type: functional, organism-based; how it was run: as §1
Mus musculus [7] = species: Mus musculus; assay: Compound was tested for the antagonistic activity on mouse vas deferens using NC(1-13)NH2 as agonist; NA means Inactive up to 10 uM; assay type: functional, organism-based; how it was run: as §2
Nociceptin receptor [8] = biological target: T1, Nociceptin receptor; assay: Binding affinity towards Orphanin FQ receptor on mouse forebrain membranes was determined using [3H]-NC-NH2 as radioligand; set-up: species or system Membrane
How it was run: as §3, with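 “°C. Competition against 0.5 nM [3H]NC-NH2 using 200 µg protein per assay, run in duplicate, 120 min at 25 °C.” for “°C.”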

Row | SMILES | Emax (Mus musculus [1]) | Log EC50 (Mus musculus [2]) | pKB (Mus musculus [3]) | Ki (Nociceptin receptor [4]) [µM] | Emax (Mus musculus [5]) | Log EC50 (Mus musculus [6]) | pKB (Mus musculus [7]) | Ki (Nociceptin receptor [8]) [µM]
1 | CC(C)C[C@H](N)CNCC(=O)NCC(=O)N[C@@H](Cc1ccccc1)C(=O)N[C@H](C(=O)NCC(=O)N[C@@H](C)C(=O)N[C@@H](CCCN=C(N)N)C(=O)N[C@@H](CCCCN)C(=O)N[C@@H](CO)C(=O)N[C@@H](C)C(=O)N[C@@H](CCCN=C(N)N)C(=O)N[C@@H](CCCCN)C(N)=O)[C@@H](C)O (H-[X1]GFTGARKSARK-NH2) | Partially active | Partial agonist | 5.4 | 0.0158 | – | – | – | –
2 | C[C@H](NC(=O)CNC(=O)[C@@H](NC(=O)[C@H](Cc1ccccc1)NC(=O)CNC(=O)CNC[C@@H](N)Cc1ccc(O)cc1)[C@@H](C)O)C(=O)N[C@@H](CCCN=C(N)N)C(=O)N[C@@H](CCCCN)C(=O)N[C@@H](CO)C(=O)N[C@@H](C)C(=O)N[C@@H](CCCN=C(N)N)C(=O)N[C@@H](CCCCN)C(N)=O (H-[X5]GFTGARKSARK-NH2) | Partially active | Partial agonist | 5.7 | 0.1 | – | – | – | –
3 | C[C@H](NC(=O)CNC(=O)[C@@H](NC(=O)[C@H](Cc1ccccc1)NC(=O)CNC(=O)CNC(=O)CNCc1ccccc1)[C@@H](C)O)C(=O)N[C@@H](CCCN=C(N)N)C(=O)N[C@@H](CCCCN)C(N)=O (H-[Nphe]GGFTGARK-NH2) | – | – | – | – | inactive | inactive | inactive | > 10
